Laboratory results from ChEMBL document CHEMBL2093137, “WHO-TDR NTD Screening”.
In brackets after ≈: the same amount, converted by molar mass.

Key:
[1] = WHO-TDR: Cytotoxicity; type: toxicity, cell-based; conditions: human, MRC5 cells
Plasmodium falciparum K1 = assay: WHO-TDR: Malaria; type: functional, organism-based, Homo sapiens; conditions: Erythrocyte
Method in brief: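 Whole-organism screen of a 10,000-compound diverse library from Life Chemicals, filtered for drug-likeness and reactive groups, against intra-erythrocytic Plasmodium falciparum K1 strain in human red blood cells. The assay followed previously published standard procedures, with a reference drug as positive control. Antiplasmodial potency is reported as IC50.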

Trypanosoma cruzi = assay: WHO-TDR: Chagas disease; type: functional, organism-based, Homo sapiens; conditions: MRC5
Method in brief: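 Intracellular amastigotes of the Trypanosoma cruzi Tulahuen CL2 beta-galactosidase strain, grown in MRC-5SV2 human lung fibroblast host cells, were tested in a whole-organism screen. The compounds came from a 10,000-member diverse Life Chemicals library that had been filtered for drug-likeness and reactive groups. Previously published standard procedures were followed, with a reference drug as positive control, and potency is reported as IC50.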

[2] = test system: Trypanosoma brucei brucei; assay: WHO-TDR: Human African Trypanosomiasis (HAT); type: functional, organism-based; conditions: Squib-427
Method in brief: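 Whole-organism screen of a 10,000-compound diverse library from Life Chemicals, filtered for drug-likeness and reactive groups, against bloodstream forms of Trypanosoma brucei Squib 427 strain. The assay followed previously published standard procedures, with reference drugs as positive controls. Antiparasitic potency is reported as IC50.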

Leishmania infantum = assay: WHO-TDR: Leishmaniasis; type: functional, organism-based, Mus musculus; conditions: Macrophage
Method in brief: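 Whole-organism screen of a 10,000-compound diverse library from Life Chemicals, filtered for drug-likeness and reactive groups, against intracellular amastigotes of Leishmania infantum MHOM/MA(BE)/67 in murine peritoneal macrophage host cells. The assay followed previously published standard procedures, with a reference drug as positive control. Antiparasitic potency is reported as IC50.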

Schistosoma mansoni = assay: WHO-TDR: Schistosomiasis; type: functional; parameters: concentration or dose not given beside the values
Method in brief: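 In this whole-organism assay, larval and/or adult worms of Schistosoma mansoni (Puerto Rican strain) were exposed to compounds from a diverse Life Chemicals library of 10,000 members. A reference drug served as positive control. Activity is stated as percent inhibition and IC50.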

Onchocerca ochengi [3] = assay: (§1) WHO-TDR: Onchocerciasis; type: functional; parameters: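 at 12.5 µM on microfilariae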
Method in brief: (§2)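 Microfilariae of Onchocerca ochengi or Onchocerca lienalis, animal pathogens standing in for the human parasite, were exposed to compounds in a whole-organism screen. The compounds came from a 10,000-compound diverse Life Chemicals library filtered for drug-likeness and reactive groups. Results are expressed as percent inhibition and IC50.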

Onchocerca ochengi [4] = assay: as §1; type: functional; parameters: concentration or dose not given beside the values; method in brief: as §2; remark: listed apart in the source
Brugia malayi [5] = assay: (§3) WHO-TDR: Lymphatic Filariasis; type: functional; parameters: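 tested at 10 µM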
Method in brief: (§4)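 In a whole-organism assay, Brugia malayi microfilariae were screened against a diverse Life Chemicals library that had been filtered for drug-likeness and reactive groups. That library comprised 10,000 compounds. Activity is expressed as percent inhibition and as IC50.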

Brugia malayi [6] = assay: as §3; type: functional; parameters: concentration or dose not given beside the values; method in brief: as §4; remark: listed apart in the source

IC50 (Plasmodium falciparum K1) [µg/mL] | IC50 [2] [µg/mL] | IC50 (Leishmania infantum) [µg/mL] | Compound | IC50 [1] [µg/mL] | IC50 (Trypanosoma cruzi) [µg/mL] | % Inhibition (Schistosoma mansoni) [%] | % Inhibition (Onchocerca ochengi [3]) [%] | % Inhibition (Onchocerca ochengi [4]) [%] | % Inhibition (Brugia malayi [5]) [%] | % Inhibition (Brugia malayi [6]) [%]
> 10.7 | > 10.7 | > 10.7 | O=C(CC1CSc2nccc(=O)n21)Nc1ccc(Cl)c(Cl)c1 (stereo unspecified) | > 10.7 | > 10.7 | 0 | 100 | 0 | – | –
> 11.4 | > 11.4 | > 11.4 | N#Cc1cnc2c(F)cccc2c1Nc1ccc(Br)cc1 | > 11.4 | > 11.4 | 0 | 100 | – | 0 | 0
3.65 (≈ 8.53 µM) | 4.57 (≈ 10.7 µM) | > 13.9 | Cc1ccc(-n2ccnc2N2CCN(C(=O)c3ccccc3SC(F)F)CC2)cc1 | 13.9 (≈ 32.6 µM) | 0.531 (≈ 1.24 µM) | 58.3 | 100 | – | 0 | 0
6.14 (≈ 14.6 µM) | 4.13 (≈ 9.83 µM) | > 12.6 | COc1ccc(CCC(=O)NCC(c2ccsc2)N2CCc3ccccc3C2)cc1 (stereo unspecified) | > 12.6 | 4.15 (≈ 9.87 µM) | 0 | 100 | 0 | – | –
> 12.6 | > 12.6 | > 12.6 | COc1ccccc1OCC(=O)Nc1nc(CSCc2ccc(F)cc2)cs1 | > 12.6 | > 12.6 | 0 | 100 | 0 | – | –
> 10.5 | > 10.5 | > 10.5 | O=C(Nc1nc(CSCc2ccc(F)cc2)cs1)c1ccco1 | > 10.5 | > 10.5 | 0 | 100 | 0 | – | –
5.78 (≈ 15.2 µM) | 3.65 (≈ 9.6 µM) | > 11.4 | NC(=O)c1cc(-c2ccccc2)sc1NC(=O)C1COc2ccccc2O1 (stereo unspecified) | 1.92 (≈ 5.04 µM) | 3.4 (≈ 8.93 µM) | 25 | 100 | 0 | – | –
> 10.9 | > 10.9 | > 10.9 | NC(=O)c1cc(-c2ccccc2)sc1NC(=O)c1cc2ccccc2o1 | > 10.9 | > 10.9 | 0 | 100 | 0 | – | –
1.39 (≈ 4.82 µM) | 0.146 (≈ 0.508 µM) | 2.79 (≈ 9.71 µM) | CCSc1nnc(-c2ccccc2)c2sc(C)nc12 | 4.9 (≈ 17 µM) | 0.259 (≈ 0.901 µM) | 0 | 100 | 0 | – | –
6.75 (≈ 22.6 µM) | 6.52 (≈ 21.8 µM) | > 8.95 | Cc1nc2c(SCC#N)nnc(-c3ccccc3)c2s1 | > 8.95 | 0.444 (≈ 1.49 µM) | 0 | 25 | 0 | – | –
6.88 (≈ 22 µM) | > 9.4 | > 9.4 | O=C(Nc1nnc(-c2ccno2)o1)c1nc2ccccc2s1 | > 9.4 | > 9.4 | 0 | 100 | 0 | – | –
5.03 (≈ 12 µM) | > 12.5 | > 12.5 | CC1CCCN(S(=O)(=O)c2ccc(C(=O)Nc3nnc(-c4ccno4)o3)cc2)C1 (stereo unspecified) | > 12.5 | > 12.5 | 0 | 100 | 0 | – | –
> 8.38 | 2.65 (≈ 9.49 µM) | > 8.38 | CC(C)c1ccc(NC(=O)c2n[nH]c3ccccc23)cc1 | > 8.38 | 2.58 (≈ 9.23 µM) | 0 | 100 | 0 | – | –
> 12.7 | > 12.7 | > 12.7 | O=C(CC1CSc2nccc(=O)n21)Nc1cc(C(F)(F)F)cc(C(F)(F)F)c1 (stereo unspecified) | > 12.7 | > 12.7 | 0 | 100 | 0 | – | –
6.43 (≈ 15.3 µM) | 4.07 (≈ 9.71 µM) | > 12.6 | Cc1cc(=O)n2c(n1)SCC2CC(=O)NCCC(c1ccccc1)c1ccccc1 (stereo unspecified) | > 12.6 | > 12.6 | 0 | 100 | 0 | – | –

Further lines, the compound ahead of its results:

Compound | IC50 (Plasmodium falciparum K1) [µg/mL] | IC50 [2] [µg/mL] | IC50 (Leishmania infantum) [µg/mL] | IC50 [1] [µg/mL] | IC50 (Trypanosoma cruzi) [µg/mL] | % Inhibition (Schistosoma mansoni) [%] | % Inhibition (Onchocerca ochengi [3]) [%] | % Inhibition (Onchocerca ochengi [4]) [%] | % Inhibition (Brugia malayi [5]) [%] | % Inhibition (Brugia malayi [6]) [%]
Cc1cc(NC(=O)C2CCCN(S(=O)(=O)c3ccccc3)C2)on1 (stereo unspecified) | > 10.5 | > 10.5 | 0.339 (≈ 0.97 µM) | > 10.5 | > 10.5 | 41.7 | 0 | – | 0 | 0
Cc1cc(C(=O)N(CCCN(C)C)c2nc3c(C)ccc(Cl)c3s2)no1 | 3.3 (≈ 8.41 µM) | 0.378 (≈ 0.962 µM) | 4.17 (≈ 10.6 µM) | 5.07 (≈ 12.9 µM) | 4.14 (≈ 10.5 µM) | 0 | 100 | 0 | – | –
O=C(CC1CCCC1)Nc1nc(CSCc2ccc(F)cc2)cs1 | 3.04 (≈ 8.35 µM) | 3.5 (≈ 9.6 µM) | > 10.9 | > 10.9 | 2.43 (≈ 6.67 µM) | 0 | 100 | 0 | – | –
O=C(COc1ccc(F)cc1)NCC(c1ccsc1)N1CCc2ccccc2C1 (stereo unspecified) | > 12.3 | 4.19 (≈ 10.2 µM) | > 12.3 | > 12.3 | 3.73 (≈ 9.09 µM) | 0 | 100 | 0 | – | –
CN(C)C(CNS(=O)(=O)c1cc(Cl)ccc1Cl)c1ccsc1 (stereo unspecified) | 7.08 (≈ 18.7 µM) | 3.82 (≈ 10.1 µM) | > 11.4 | > 11.4 | > 11.4 | 0 | 100 | 0 | – | –
Cc1ccc(Cl)c2sc(N3CCN(C)CC3)nc12 | 3.31 (≈ 11.7 µM) | 3.05 (≈ 10.8 µM) | > 9.55 | > 9.55 | 2.38 (≈ 8.46 µM) | 0 | 100 | 0 | – | –
CSCc1csc(NC(=O)Cc2ccc(Cl)cc2)n1 | 5.98 (≈ 19.1 µM) | 3 (≈ 9.6 µM) | > 9.38 | 3.7 (≈ 11.8 µM) | 2.47 (≈ 7.91 µM) | 0 | 100 | 75 | – | –
COc1ccc(S(=O)(=O)CC(=O)Nc2sc(-c3ccccc3)cc2C(N)=O)cc1 | 6.93 (≈ 16.1 µM) | 4.28 (≈ 9.95 µM) | > 12.9 | > 12.9 | > 12.9 | 0 | 100 | 0 | – | –
NC(=O)c1cc(-c2ccccc2)sc1NC(=O)Cc1ccc2c(c1)OCO2 | 5.1 (≈ 13.4 µM) | 3.65 (≈ 9.6 µM) | > 11.4 | > 11.4 | > 11.4 | 0 | 100 | 0 | – | –
Cc1ccc(N2CCn3c2nnc(C(=O)NCCC2=CCCCC2)c3=O)cc1 | 0.152 (≈ 0.4 µM) | > 11.4 | 3.69 (≈ 9.71 µM) | > 11.4 | > 11.4 | 0 | 0 | 0 | – | –
O=C(NCCC1=CCCCC1)c1n[nH]c2ccccc12 | > 8.08 | > 8.08 | > 8.08 | > 8.08 | > 8.08 | 0 | 100 | 0 | – | –
O=C(NCCc1c[nH]c2ccccc12)c1n[nH]c2ccccc12 | > 9.13 | > 9.13 | > 9.13 | > 9.13 | 8.2 (≈ 27 µM) | 0 | 100 | 0 | – | –
O=C(NCc1cc(-c2ccccc2F)on1)c1ccc(Br)o1 | > 11 | > 11 | > 11 | > 11 | > 11 | 0 | 100 | 0 | – | –
Cc1ccc2nc(-c3ccc(NC(=O)CC4CSc5nc(C)cc(=O)n54)cc3)sc2c1 (stereo unspecified) | 3.38 (≈ 7.54 µM) | > 13.5 | > 13.5 | > 13.5 | > 13.5 | 0 | 100 | 0 | – | –
O=C(Nc1ccc(C(F)(F)F)cc1)N1CCN(Cc2nnnn2-c2ccccc2)CC1 | > 12.9 | 6.01 (≈ 13.9 µM) | > 12.9 | > 12.9 | > 12.9 | – | 100 | – | 0 | 0
CN(c1ccccc1)c1nnc(-c2ccc(NC(=O)Cc3cccs3)cc2)s1 | > 12.2 | > 12.2 | 3.95 (≈ 9.71 µM) | > 12.2 | > 12.2 | – | 100 | – | 0 | 25
